Experimental data reported in ChEMBL document CHEMBL2203194, “Phenolic compounds from Caesalpinia sappan heartwood and their anti-inflammatory activity” (J Nat Prod, 2012).
pIC50: −log10 of the molar value. Calls of active or inactive are those of the source. No cut-off for these calls is given here.

Experiments:
RAW264.7 [1] = experiment: Antiinflammatory activity in mouse RAW264.7 cells assessed as inhibition of LPS-induced TNFalpha production incubated for 24 hrs by ELISA; assay type: functional, cell-based; conditions: RAW264.7, 24 h
In short: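 RAW264.7 cells (1 × 10^5 cells/well) stimulated with 1 μg/mL LPS for 24 h with test compounds; TNF-α in culture supernatant quantified by ELISA. IC50 relative to vehicle control; mean ± SD of three repeated experiments. Celastrol positive control.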

RAW264.7 [2] = experiment: Cytotoxicity against mouse RAW264.7 cells at 50 uM incubated for 24 hrs in presence of LPS by MTT assay; assay type: cell-based; conditions: raw264.7, 24 h
In short: (§1)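 RAW264.7 viability by MTT colorimetric assay after 24 h with compounds at 50 μM, with or without LPS (1 μg/mL).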

RAW264.7 [3] = experiment: Antiinflammatory activity in mouse RAW264.7 cells assessed as reduction of LPS-induced IkappaBalpha degradation at 30 uM pre-treated for 30 mins before LPS challenge and measured after 10 mins by immunoblot; assay type: functional, cell-based
In short: (§2)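 30 min pretreatment of RAW264.7 cells with compound, then LPS (1 μg/mL). Lysis in ice-cold Tris-HCl pH 7.5/NP-40 buffer with protease/phosphatase inhibitors. SDS-PAGE, PVDF transfer, skim-milk block, anti-IκB-α antibody, HRP secondary, ECL detection.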

RAW264.7 [4] = experiment: Antiinflammatory activity in mouse RAW264.7 cells assessed as inhibition of LPS-induced nitric oxide generation incubated for 24 hrs; assay type: functional, cell-based; conditions: RAW264.7, 24 h
In short: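 Nitrite in supernatant reacted with Griess reagent (sulfanilamide/phosphoric acid plus naphthylethylenediamine), A540 read, calibrated against NaNO2 standard. IC50 versus vehicle control, mean ± SD of three experiments; celastrol positive control.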

[5] = Antioxidant activity assessed as nitric oxide free radical scavenging activity by UV-visible spectroscopy; assay type: functional
In short: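 Compounds in DMSO, made up with MeOH, mixed with 10 mM sodium nitroprusside in PBS; room temperature 150 min. Scavenging % = (control − sample)/control × 100, MeOH blank as control; ascorbic acid standard. IC50, mean ± SD of three experiments.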

RAW264.7 [6] = experiment: Antiinflammatory activity in mouse RAW264.7 cells assessed as reduction of LPS-induced IkappaBalpha degradation at 30 uM pre-treated for 30 mins before LPS challenge and measured after 15 mins by immunoblot; assay type: functional, cell-based; in short: as §2
RAW264.7 [7] = experiment: Antiinflammatory activity in mouse RAW264.7 cells assessed as reduction of LPS-induced IkappaBalpha resynthesis at 30 uM pre-treated for 30 mins before LPS challenge by immunoblot; assay type: functional, cell-based; in short: as §2
RAW264.7 [8] = experiment: Cytotoxicity against mouse RAW264.7 cells at 50 uM incubated for 24 hrs in absence of LPS by MTT assay; assay type: cell-based; conditions: raw264.7, 24 h; in short: as §1
RAW264.7 [9] = experiment: Effect on alpha-tubulin protein expression in mouse RAW264.7 cells up to 10 uM pre-treated for 30 mins before LPS challenge for 18 hrs by immunoblot; assay type: functional, cell-based
In short: (§3)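 Cells pretreated 30 min with compound (0−10 μM), then LPS 1 μg/mL for 18 h. Total lysates in ice-cold Tris-HCl pH 7.5/NP-40 buffer; 50 μg protein per lane by SDS-PAGE, PVDF, skim-milk block, anti-iNOS and anti-α-tubulin antibodies, HRP secondary, ECL. iNOS densitometry normalized to α-tubulin.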

RAW264.7 [10] = experiment: Antiinflammatory activity in mouse RAW264.7 cells assessed as reduction of LPS-induced iNOS protein expression pre-treated for 30 mins before LPS challenge for 18 hrs by immunoblot; assay type: functional, cell-based; in short: as §3
RAW264.7 [11] = experiment: Antiinflammatory activity in mouse RAW264.7 cells assessed as reduction of LPS-induced IkappaBalpha degradation at 30 uM pre-treated for 30 mins before LPS challenge and measured after 5 mins by immunoblot; assay type: functional, cell-based; in short: as §2

SMILES	pIC50 (RAW264.7 [1])	pIC50 (RAW264.7 [4])	pIC50 [5]	Activity (RAW264.7 [2])	Activity (RAW264.7 [3])	Activity (RAW264.7 [6])	Activity (RAW264.7 [7])	Activity (RAW264.7 [8])	Activity (RAW264.7 [9])	Activity (RAW264.7 [10])	Activity (RAW264.7 [11])
O=C1c2ccc(O)cc2OC[C@]1(O)Cc1ccc(O)cc1		< 4.30	3.93	Non-toxic				Non-toxic			
O=C1C=C[C@]23CC(COC2=C1)Cc1cc(O)c(O)cc13		< 4.30	3.81	Non-toxic				Non-toxic			
O=C1/C(=C/c2ccc(O)cc2)COc2cc(O)ccc21		< 4.30	4.02	Non-toxic				Non-toxic			
O=C1O[C@H]([C@@H](O)CO)C(O)=C1O [ASCORBIC ACID]			6.15								
COc1cc(C[C@@]2(O)COc3cc(O)ccc3C2=O)ccc1O [CAESALPINIAPHENOL A]		< 4.30	3.99	Non-toxic				Non-toxic			
O=C1OCC=C1C[C@@]1(O)COc2cc(O)ccc2C1=O [CAESALPINIAPHENOL B]		< 4.30	4.02	Non-toxic				Non-toxic			
O=Cc1ccc(O)cc1O[C@H](O)c1ccc(O)c(O)c1 [CAESALPINIAPHENOL D]	< 4.30	4.91	3.95	Non-toxic				Non-toxic	inactive	Dose-dependent effect	
CC1=C(O)C(=O)C=C2C1=CC=C1[C@@]2(C)CC[C@@]2(C)[C@@H]3C[C@](C)(C(=O)O)CC[C@]3(C)CC[C@]12C [CELASTROL]	6.10										

Now from value to molecule, other results behind:

pIC50 (RAW264.7 [1])	pIC50 (RAW264.7 [4])	pIC50 [5]	SMILES	Activity (RAW264.7 [2])	Activity (RAW264.7 [3])	Activity (RAW264.7 [6])	Activity (RAW264.7 [7])	Activity (RAW264.7 [8])	Activity (RAW264.7 [9])	Activity (RAW264.7 [10])	Activity (RAW264.7 [11])
5.24	5.46	3.99	COc1cc(O)c2c(=O)c(OC)c(-c3ccc(O)c(O)c3)oc2c1	Non-toxic	Active	Active	Active	Non-toxic	inactive	Dose-dependent effect	
	4.37	4.18	O=C1c2ccc(O)cc2OC[C@@H]1Cc1ccc(O)c(O)c1	Non-toxic				Non-toxic			
	4.46	4.07	COc1ccc(-c2oc3cc(O)cc(O)c3c(=O)c2O)cc1OC	Non-toxic				Non-toxic			
	< 4.30	4.06	O=C1COc2cc(O)ccc2-c2cc(O)c(O)cc21 [CAESALPINIAPHENOL C]	Non-toxic				Non-toxic			
5.08	5.24	4.02	O=C1/C(=C/c2ccc(O)c(O)c2)COc2cc(O)ccc21 [SAPPANONE A]	Non-toxic		Active	Active	Non-toxic	inactive	Dose-dependent effect	Active
